In ChEMBL document CHEMBL3861971, “Cinnamoyloxy-mammeisin Isolated from Geopropolis Attenuates Inflammatory Process by Inhibiting Cytokine Production: Involvement of MAPK, AP-1, and NF-κB” (J Nat Prod, 2016):
Calls of active or inactive are those of the source. The rule behind the calls is not given here.

Legend:
RAW264.7 [1] = assay: Antiinflammatory activity in mouse RAW264.7 cells assessed as inhibition of peptidoglycan-stimulated TNFalpha production at 0.6 to 6 uM pretreated 30 mins prior to peptidoglycan challenge measured after 4 hrs by ELISA; type: functional, cell-based
Outline: (§1)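 RAW 264.7 cells grown in RPMI/10% FBS, plated at 2×10^5/well overnight. Pretreated with 0.6, 2 or 6 µM 30 min before PG 5 µg/mL or LPS 10 ng/mL. Supernatant collected at 4 h for TNF-α and CXCL2/MIP-2 ELISA. Mean ± SEM, n = 3–5.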

Mus musculus [2] = organism: Mus musculus; assay: Cytotoxicity against mouse RAW264.7 cells assessed as induction of apoptosis at 6 uM measured after 4 hrs by Annexin V-FTIC/propidium iodide staining-based flow cytometric analysis; type: toxicity, cell-based; conditions: raw264.7, 4 h
Outline: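 RAW 264.7 cells (2×10^6/well, overnight) exposed to 6 µM for 4 h, then washed into annexin buffer. Stained with annexin V-FITC (1:50, 4 °C, 20 min) and then PI (1:100). Analysed by flow cytometry, about 10 000 gated events. Three to four separate experiments.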

RAW264.7 [3] = assay: Antiinflammatory activity in mouse RAW264.7 cells assessed as inhibition of peptidoglycan-stimulated CXCL2/MIP-2 release at 0.6 to 6 uM pretreated 30 mins prior to peptidoglycan challenge measured after 4 hrs by ELISA; type: functional, cell-based; outline: as §1
Mus musculus [4] = assay: Antiinflammatory activity in specific pathogen-free C57BL/6 mouse assessed as reduction in carrageenan-induced CXCL2/MIP-2 release in peritoneal cavity at 300 ug/kg administered subcutaneously for 30 mins prior to carrageenan challenge measured after 3 hrs by ELISA; type: functional
Outline: (§2)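 Mice (male C57BL/6 SPF) dosed sc in 1% DMSO/PBS 30 min ahead of ip carrageenan 500 µg/cavity. Peritoneal cavity sampled at 1.5 h for TNF-α and at 3 h for CXCL2/MIP-2. Levels measured by ELISA, expressed as pg/mL or pg/mg tissue.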

Mus musculus [5] = assay: Anti-inflammatory activity in specific pathogen-free C57BL/6 mouse assessed as inhibition of carrageenan-induced leukocyte rolling into mesenteric venules at 300 ug/kg administered subcutaneously for 30 mins prior to carrageenan challenge measured after 2 hrs for 10 mins by intravital microscopic analysis; type: functional
Mus musculus [6] = organism: Mus musculus; assay: Cytotoxicity against mouse RAW264.7 cells at 6 uM measured after 4 hrs by MTT assay; type: toxicity, cell-based; conditions: raw264.7, 4 h
Outline: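 RAW 264.7 cells (2×10^5/well, overnight) exposed to 6 µM for 4 h. MTT 1 mg/mL in RPMI added for 2 h. Formazan taken up in absolute ethanol and absorbance read at 540 nm.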

Mus musculus [7] = assay: Anti-inflammatory activity in specific pathogen-free C57BL/6 mouse assessed as reduction in carrageenan-induced TNF-alpha release in peritoneal cavity at 300 ug/kg administered subcutaneously for 30 mins prior to carrageenan challenge measured after 1.5 hrs by ELISA; type: functional; outline: as §2
Mus musculus [8] = assay: Antiinflammatory activity in specific pathogen-free C57BL/6 mouse assessed as inhibition of mBSA-induced neutrophil migration into joint cavity at 100 ug/kg, administered post 21 days of immunization subcutaneously for 30 mins prior to mBSA challenge measured after 6 hrs by cell counting method; type: functional
Outline: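 C57BL/6 SPF males immunized sc with mBSA 500 µg in Complete Freund's adjuvant/PBS emulsion, boosted days 7 and 14 with Incomplete Freund's adjuvant plus mBSA. Compound given sc 30 min before ia mBSA 30 µg/joint on day 21. At 6 h joint cavity washed with PBS/EDTA, then total and differential leukocyte counts.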

Mus musculus [9] = assay: Antiinflammatory activity in specific pathogen-free C57BL/6 mouse assessed as reduction in mBSA-induced myeloperoxidase activity in joint cavity at 100 ug/kg administered post 21 days of immunization subcutaneously for 30 mins prior to mBSA challenge measured after 6 hrs by bioluminescence assay; type: functional
Outline: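 mBSA-immunized C57BL/6 mice pretreated sc 30 min before ia mBSA 30 µg/joint. At 6 h, under anesthesia, mice given ip bioluminescent myeloperoxidase probe 100 mg/kg. Joints imaged on IVIS Spectrum, read out as radiance (p/sec/cm²/sr).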

[10] = biological target: Transcription factor Jun (Mus musculus) (UniProt P05627); assay: Inhibition of c-jun phosphorylation in peptidoglycan-stimulated mouse RAW264.7 cells at 6 uM pretreated for 30 mins followed by peptidoglycan stimulation for 30 mins by immunofluorescence method
Mus musculus [11] = assay: Antiinflammatory activity in specific pathogen-free C57BL/6 mouse assessed as inhibition of carrageenan-induced neutrophil migration into peritoneal cavity at 300 ug/kg, administered subcutaneously for 30 mins prior to carrageenan challenge measured after 4 hrs using Neubauer chamber by optical microscopic analysis; type: functional
Outline: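 Male C57BL/6 SPF mice (20–22 g) pretreated sc (vehicle 1% DMSO in PBS), 30 min before ip carrageenan 500 µg/cavity. Peritoneal neutrophils determined 4 h later. Differential count of 100 cells by optical microscopy (100×). Expressed as neutrophils per cavity.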

RAW264.7 [12] = assay: Inhibition of JNK phosphorylation in peptidoglycan-stimulated mouse RAW264.7 cells at 6 uM pretreated for 30 mins followed by peptidoglycan stimulation for 15 mins by Western blot method; type: cell-based
Outline: (§3)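 RAW 264.7 cells (2×10^6/well) pretreated with 6 µM 30 min before PG 5 µg/mL. Lysed with RIPA plus protease/phosphatase inhibitors after 15 min of stimulation. Phospho-ERK1/2, SAPK/JNK and p38 detected by Western blot with chemiluminescence. n = 3 or 4.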

RAW264.7 [13] = assay: Antiinflammatory activity in mouse RAW264.7 cells assessed as inhibition of LPS-stimulated CXCL2/MIP-2 release at 0.6 to 6 uM pretreated 30 mins prior to LPS challenge measured after 4 hrs by ELISA; type: functional, cell-based; outline: as §1
RAW264.7 [14] = assay: Inhibition of NFkappaB activation (unknown origin) expressed in mouse RAW264.7 cells at 0.6 to 6 uM pretreated for 30 mins followed by peptidoglycan challenge measured after 4 hrs by luciferase reporter gene assay; type: cell-based; conditions: Homo sapiens
Outline: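 RAW 264.7 cells stably carrying an NF-κB-driven luciferase reporter, plated at 3×10^5/well overnight. Pretreated with 0.6–6 µM 30 min before PG 5 µg/mL. Lysed in Tris-NaCl-Tween buffer at 4 h, luciferin reagent added and luminescence read. n = 3–5.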

[15] = biological target: MAP kinase p38 (Mus musculus) (UniProt P47811+O08911+Q9WUI1+Q9Z1B7); assay: Inhibition of MAPK p38 phosphorylation in peptidoglycan-stimulated mouse RAW264.7 cells at 6 uM pretreated for 30 mins followed by peptidoglycan stimulation for 15 mins by Western blot method; type: cell-based; outline: as §3
[16] = biological target: Mitogen-activated protein kinase 1 and 3 (ERK2 and ERK1) (Mus musculus) (UniProt P63085+Q63844); assay: Inhibition of ERK1/2 phosphorylation in peptidoglycan-stimulated mouse RAW264.7 cells at 6 uM pretreated for 30 mins followed by peptidoglycan stimulation for 15 mins by Western blot method; type: cell-based; outline: as §3
Mus musculus [17] = assay: Antiinflammatory activity in specific pathogen-free C57BL/6 mouse assessed as reduction of mBSA-induced TNF-alpha release in joint cavity at 100 ug/kg, administered post 21 days of immunization subcutaneously for 30 mins prior mBSA challenge measured after 1.5 hrs by ELISA; type: functional
Outline: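 Immunized mice (mBSA/Freund's adjuvant, boosts days 7 and 14) treated sc 30 min before day-21 ia mBSA 30 µg/joint. TNF-α in the joint measured by ELISA 1.5 h after challenge.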

Mus musculus [18] = assay: Antiinflammatory activity in specific pathogen-free C57BL/6 mouse assessed as inhibition of carrageenan-induced leukocyte adhesion in mesenteric venules at 300 ug/kg administered subcutaneously for 30 mins prior to carrageenan challenge measured after 4 hrs by intravital microscopy; type: functional
RAW264.7 [19] = assay: Antiinflammatory activity in mouse RAW264.7 cells assessed as inhibition of LPS-stimulated TNFalpha production at 0.6 to 6 uM pretreated 30 mins prior to LPS challenge measured after 4 hrs by ELISA; type: functional, cell-based; outline: as §1

Transcription factor Jun (Mus musculus), sequence (P05627 whole entry): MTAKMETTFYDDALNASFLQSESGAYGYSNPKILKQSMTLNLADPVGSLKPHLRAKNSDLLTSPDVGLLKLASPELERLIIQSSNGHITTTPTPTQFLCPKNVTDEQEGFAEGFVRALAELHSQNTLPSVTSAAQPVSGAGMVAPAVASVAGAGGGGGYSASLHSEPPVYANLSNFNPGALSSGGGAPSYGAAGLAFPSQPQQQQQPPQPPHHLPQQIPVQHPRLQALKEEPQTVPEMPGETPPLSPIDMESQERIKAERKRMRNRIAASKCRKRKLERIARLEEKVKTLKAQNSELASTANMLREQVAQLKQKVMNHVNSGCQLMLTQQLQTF
Mitogen-activated protein kinase 1 and 3 (ERK2 and ERK1) (Mus musculus), sequence (P63085 whole entry, looked up): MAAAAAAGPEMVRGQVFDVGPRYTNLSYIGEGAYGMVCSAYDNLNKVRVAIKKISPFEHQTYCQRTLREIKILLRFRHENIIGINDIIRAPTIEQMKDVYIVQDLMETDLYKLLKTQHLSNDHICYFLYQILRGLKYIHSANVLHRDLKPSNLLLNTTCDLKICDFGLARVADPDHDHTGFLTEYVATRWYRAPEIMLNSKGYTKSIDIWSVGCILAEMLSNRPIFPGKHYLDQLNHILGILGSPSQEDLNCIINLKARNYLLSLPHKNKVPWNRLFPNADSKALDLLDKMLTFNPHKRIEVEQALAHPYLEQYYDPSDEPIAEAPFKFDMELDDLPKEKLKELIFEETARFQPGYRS
Mitogen-activated protein kinase 1 and 3 (ERK2 and ERK1) (Mus musculus), sequence (Q63844 whole entry, looked up): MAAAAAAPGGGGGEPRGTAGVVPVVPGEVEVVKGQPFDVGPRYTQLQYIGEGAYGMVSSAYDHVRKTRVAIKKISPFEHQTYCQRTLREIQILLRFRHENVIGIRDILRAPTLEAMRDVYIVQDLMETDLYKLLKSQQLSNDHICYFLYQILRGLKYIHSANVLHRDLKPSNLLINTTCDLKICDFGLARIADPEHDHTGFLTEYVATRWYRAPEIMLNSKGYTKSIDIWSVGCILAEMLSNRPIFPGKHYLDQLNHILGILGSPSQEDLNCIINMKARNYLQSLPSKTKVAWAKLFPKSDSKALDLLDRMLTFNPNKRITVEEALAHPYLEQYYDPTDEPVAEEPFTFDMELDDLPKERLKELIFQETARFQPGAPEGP

Activity (Mus musculus [9]): Active
inhibition [10]: Active
inhibition [15]: Active
inhibition [16]: Active
Compound: CC(C)=CCc1c(O)c(C(=O)CC(C)COC(=O)/C=C/c2ccccc2)c(O)c2c(-c3ccccc3)cc(=O)oc12 (centres undefined)
inhibition (RAW264.7 [1]): Active
Activity (Mus musculus [2]): Non-Toxic
inhibition (RAW264.7 [3]): Active
Activity (Mus musculus [4]): Active
inhibition (Mus musculus [5]): Active
Activity (Mus musculus [6]): Non-Toxic
Activity (Mus musculus [7]): Active
inhibition (Mus musculus [8]): Active
inhibition (Mus musculus [11]): Active
inhibition (RAW264.7 [12]): Active
inhibition (RAW264.7 [13]): Active
inhibition (RAW264.7 [14]): Active
Activity (Mus musculus [17]): Active
inhibition (Mus musculus [18]): Active
inhibition (RAW264.7 [19]): Active
